Compound activity as filed in PubChem.
Compounds with a hit are over-represented: about 6.8% of the library has one in this group of screens.
HSF-1 act: HSF-1 activators, primary screen, NIH3T3-HGL cells, MG132 stress, luminescence, single point | 300,000 compounds, 1.7% hits | activation, % at 9 µM | NIH3T3-HGL HSF-1 luciferase reporter, 8 h; 100% = twice DMSO control signal;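 active means mean replicate activation of at least 50% with a set share of replicates each reaching 50%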
ALR H2O2 inh: inhibitors of human ALR sulfhydryl oxidase, primary screen, biochemical, H2O2 detection, HRP-luminol luminescence, single point; FAD-linked sulfhydryl oxidase ALR (Homo sapiens), P55789; 290,000 compounds, 3.8% hits; purified ALR, DTT oxidation; inhibition, % (no concentration beside the values);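 active means mean replicate inhibition above about 79%, with every replicate also reaching it, limit read from the data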
Target sequence (P55789 whole entry, looked up): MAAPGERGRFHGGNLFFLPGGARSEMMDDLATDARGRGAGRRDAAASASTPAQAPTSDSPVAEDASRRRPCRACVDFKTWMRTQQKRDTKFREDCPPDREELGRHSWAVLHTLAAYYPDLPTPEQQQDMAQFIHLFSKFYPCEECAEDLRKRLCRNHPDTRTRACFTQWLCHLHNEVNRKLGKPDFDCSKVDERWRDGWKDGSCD
PHOSPHO1 inh: PubChem AID 1565; inhibition, % at 13.3 µM; 290,000 compounds, 1.1% hits; recombinant PHOSPHO1, absorbance phosphatase assay; in the data active means inhibition above about 60%
Target sequence (Q8TCT1 whole entry, looked up): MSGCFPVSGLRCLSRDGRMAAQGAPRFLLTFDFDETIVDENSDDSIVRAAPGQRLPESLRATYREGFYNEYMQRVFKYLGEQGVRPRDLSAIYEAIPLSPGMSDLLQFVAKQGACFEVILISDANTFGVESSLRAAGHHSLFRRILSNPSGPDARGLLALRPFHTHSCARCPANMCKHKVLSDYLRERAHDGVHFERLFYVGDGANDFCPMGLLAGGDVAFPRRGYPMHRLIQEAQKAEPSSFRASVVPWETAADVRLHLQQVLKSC
HSF1 inh: HSF1 inhibitors in luciferase reporter cells, primary screen, cell-based, NIH3T3, luminescence; NIH3T3-HGL HSE-luciferase, MG132-induced, luminescence 8 h; active compounds read low; activity change, negative = inhibition, % at 7.5 µM (by protocol); 300,000 compounds, 0.77% hits; AID 2098, 2009;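 active means more than half of replicate wells show activity change below -50%, luminescence cut by over half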;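 further: luciferase reports HSF-1 transcriptional activity via heat shock element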
AI-2 QS modul: Vibrio harveyi AI-2 quorum sensing modulators, primary screen, JMH597 strain, luminescence/OD600 ratio. Vibrio harveyi JMH597 AI-2 luminescence/OD600 ratio, 9 h; active compounds read low; strain lacks LuxN and CqsS sensors; 0 = neutral-control median. 300,000 compounds, 0.4% hits. activity change, % at 7.5 µM; in the data active means activity change below about -75%, passing the limit was not always enough;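 further: luminescence divided by OD600 gain over 9 h not by final OD600 alone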
HCV core dimer: inhibitors of HCV core protein dimerization, primary screen, biochemical, TR-FRET, high-throughput; TR-FRET GST/Flag-core106 dimerization, 1536-well; inhibition, % at 5 µM; 300,000 compounds, 0.33% hits;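 active means inhibition above the mean of all tested compounds plus 3 SD, set per screening campaign, cut at about 45% in these data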
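Test system: GST/Flag-tagged HCV core106 proteins; Medium: KF-containing HEPES buffer, pH 7.45, DTT, CHAPS, BSA; Times: compound-protein-antibody incubation 4 h at 22.5 °C; Detection: TR-FRET 671 and 617 nm emission; Benchmarks: wells lacking GST-core106 and wells with excess unlabelled core106.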
A number is an active result; – = inactive; ? = inconclusive; · = not tested or not shown.

SMILES | HSF-1 act | ALR H2O2 inh | PHOSPHO1 inh | HSF1 inh | AI-2 QS modul | HCV core dimer
COc1ccc(S(=O)(=O)N2CCC(C(=O)Nc3ccc(F)cc3)CC2)c2cccnc12 | – | – | – | – | – | –
Nn1c(Cc2cccc3ccccc23)nnc1SCc1ccccc1Cl | – | 87 | – | – | – | –
COc1cccc(C(=O)NC(C)C(c2cccs2)N2CCOCC2)c1 (stereo not given) | – | – | – | – | – | –
CCN(CC)CC(=O)Nc1ccc2c(c1)Nc1ccccc1CC2 | – | 99 | – | – | – | –
O=C(O)CCN1C(=O)c2ccc(NC(=O)C(c3ccccc3)c3ccccc3)cc2C1=O | – | – | – | – | – | –
C/C(=N\O)C1CCCCC1 | – | – | – | -57.5 | – | –
O=C(CSc1nc(O)cc(=O)n1-c1ccccc1)NC1CCCCC1 | – | – | – | – | – | –
O=C(NC(=S)NNC(=O)c1cccs1)c1ccco1 | – | 97.1 | – | – | – | –
CC(C)=C1C(=O)NN(c2ccc(F)c(Cl)c2)C1=O | – | 94.2 | – | – | – | –
Cc1c(N=Cc2ccncc2)c(=O)n(-c2ccccc2)n1C | – | – | – | – | – | –
CC1CN(C2CCCCC2)c2nc3c(c(=O)[nH]c(=O)n3C)n2C1 (stereo not given) | – | 95 | – | – | – | –
Cc1ccc(C(=O)NC(C#N)=C(Cl)Cl)cc1 | 151 | · | – | – | – | ·
NC(=O)c1ccc(NC(=O)COC(=O)CC(NC(=O)c2ccccc2Cl)c2ccccc2)cc1 (stereo not given) | – | – | – | – | – | –
CC(=O)Nc1ccc(NS(=O)(=O)c2ccc(C)cc2)c([N+](=O)[O-])c1 | – | – | – | – | – | –
OCC[C@H]1C[C@H](O)[C@@H](O)[C@]2(OCCc3ccccc32)O1 | · | – | · | · | · | –
O=S(=O)(Cc1cc(NCc2ccccc2)nc(-c2ccccn2)n1)c1ccccc1 | – | – | – | – | – | –
COc1ccc([C@@H]2[C@@H]3C(=O)N(C(C)(C)C)C(=O)[C@@H]3[C@]3(Cc4ccccc4)C(=O)N(c4ccc(C)cc4)C(=O)N23)cc1 | – | – | · | – | – | –
CCC1CCCCN1C(=O)CSc1nnc(-c2ccc3c(c2)OCCO3)o1 (stereo not given) | – | – | – | – | – | –
O=C(CSC1=NS(=O)(=O)c2ccccc21)Nc1ccccc1 | – | 99 | 88 | – | – | –
CN(C)c1ccc(N=Cc2ccco2)cc1 | · | 94 | – | · | · | –
Cc1cnc(C(=O)Nc2ccc(OC(F)(F)F)cc2)cn1 | – | – | · | – | – | –
CCS(=O)(=O)N1CCN=C1SCc1ccc(F)cc1 | – | 89 | – | – | – | –
Cc1cc(C(=O)NNC2CC(=O)N(c3ccc4ccccc4c3)C2=O)c(C)o1 (stereo not given) | – | – | – | – | – | –
Cc1cccc(NC(=O)COc2ccc(Br)cc2/C=N/O)c1 | 107 | – | – | – | – | –
CCCCn1c(N)c(N(CC(C)C)C(=O)c2ccc(OCC3CCCO3)cc2)c(=O)[nH]c1=O (stereo not given) | – | – | · | – | – | –
SMILES | HSF-1 act | ALR H2O2 inh | PHOSPHO1 inh | HSF1 inh | AI-2 QS modul | HCV core dimer
CCc1nnc(NC(=O)CSc2nnnn2C)s1 | – | 99 | – | – | – | –
CC(C)S(=O)(=O)c1csc(NC(=O)Nc2cccc([N+](=O)[O-])c2)c1Cl | – | – | – | – | – | –
CCN1CCCc2cc(CN(CCN3CCOCC3)C(=S)Nc3ccc(OC)cc3)ccc21 | – | 99 | – | – | – | –
Cc1oc(-c2cccs2)nc1CS(=O)CC(=O)NCCc1ccccc1 (stereo not given) | – | 98 | – | – | – | –
CCc1ccc(-n2cc(-c3ccc([N+](=O)[O-])cc3)[nH]c2=S)cc1 | ? | – | – | – | – | –
Cc1cc(C)n2nc(C(=O)N/N=C/c3ccc(O)cc3)nc2n1 | – | 99 | – | – | – | –
C/C(=C\c1ccccc1)C(=O)NCCc1ccccc1 | – | – | – | – | – | –
Cc1ccc(-c2nc3ccc(NS(=O)(=O)c4ccccc4)cc3[nH]2)o1 | – | – | – | – | – | –
COc1ccc(S(=O)(=O)N(CCc2ccccc2)CC(=O)N2CCOCC2)cc1 | – | 99 | – | – | – | –
COc1ccc(S(=O)(=O)N2CCOCC2)cc1NC(=O)COC(=O)C1CC1C (stereo not given) | · | – | · | · | · | ·
COC(=O)C[C@H]1c2cc(F)ccc2S(=O)(=O)N1c1ccc(N(C)C)cc1 | – | 98.7 | · | – | – | –
CN(C)C(=O)c1cnc(-c2ccccc2)nc1-c1ccccc1 | – | – | · | – | – | –
O=C(CSc1ccc(-c2cccnc2)nn1)Nc1ccc(F)c(F)c1 | – | – | – | – | – | –
Nc1nc(Nc2cccc(F)c2)nc(NCc2ccco2)c1[N+](=O)[O-] | 54 | – | – | – | – | –
Cc1nnc(SCC(=O)Nc2ccc(Br)cn2)[nH]c1=O | – | 99 | – | – | – | –
CCc1ccc(-c2cc(C)no2)cc1S(=O)(=O)NC(C)Cc1ccco1 (stereo not given) | – | – | – | – | – | –
Cc1ccc2c(cnn2C(=O)CCC(=O)NCc2cccc(Cl)c2)c1 | – | – | – | – | – | –
Cc1ccc2c(c1)N(CC(=O)O)C(=O)CO2 | – | – | – | -79.6 | – | –
COC(=O)c1[nH]c2cc(OC)ccc2c1N=CN(C)C | – | 88 | – | – | – | –
Nc1nc(SCCO)[nH]c(=O)c1NC(=O)c1ccc(Br)o1 | – | – | – | – | – | –
COc1ccccc1NC(=O)C1CCCN(S(=O)(=O)c2ccc(-n3cnnn3)cc2)C1 (stereo not given) | – | – | – | – | – | –
Cc1cc(Cl)cc2c1NC(=O)[C@]21[C@@H]2C(=O)N(Cc3ccccc3)C(=O)[C@@H]2[C@@H]2CCCN21 | – | – | – | – | – | –
CCOC(=O)c1c(NC(=O)c2cccs2)sc2c1CCN(C(=O)OCC)C2 | 71 | – | – | – | – | –
Cc1ccc(C(=O)NNC(=O)C2CC2)cc1Br | – | 88 | – | – | – | –
COC(=O)c1cc(OC)c(OC)cc1NC(=S)NC(=O)c1ccco1 | 73 | – | – | – | – | –
CCOc1c(Br)cc(CNc2ccc(N3CCN(C(C)=O)CC3)cc2)cc1OC | – | 98.2 | – | – | – | –
COc1ccc(C2=NN3C(C2)c2ccccc2OC3c2cccs2)cc1 (stereo not given) | 63 | · | – | – | – | –
CCn1c(C(c2ccccc2)c2ccccc2)n[nH]c1=S | – | – | 100 | – | – | –
CCCCC(=O)NC(=S)Nc1cc(C(=O)O)ccc1OC | – | – | – | – | – | –
